Experimental data collected from several papers.
HTR7: 5-hydroxytryptamine receptor 7 (HTR7, Homo sapiens, UniProt P34969)
CDK2: Cyclin-dependent kinase 2 (CDK2, Homo sapiens, UniProt P24941)
PKM: Pyruvate kinase PKM (PKM, Homo sapiens, UniProt P14618)
OR5K1 A2T/T15M/Y193C: OR5K1 (Homo sapiens, UniProt Q8NHB7, A2T/T15M/Y193C)
STAT3: Signal transducer and activator of transcription 3 (STAT3, Homo sapiens, UniProt P40763)
SIRT6: NAD-dependent protein deacylase sirtuin-6 (SIRT6, Homo sapiens, UniProt Q8N6T7)
OR5K1: OR5K1 (Homo sapiens, UniProt Q8NHB7)
HTR6: 5-hydroxytryptamine receptor 6 (HTR6, Homo sapiens, UniProt P50406)
FLT4: Vascular endothelial growth factor receptor 3 (FLT4, Homo sapiens, UniProt P35916)

| Structure (SMILES) | target | test | setting | endpoint | value |
| --- | --- | --- | --- | --- | --- |
| CC1=C(/C=C/C2=CCC[C@]3(C)[C@@H]([C@H](C)CCCC(C)(C)O)CC[C@@H]23)C[C@@H](O)CC1 | Oxysterols receptor LXR-beta (NR1H2, Homo sapiens, UniProt P55055) | coactivator recruitment, agonist, TR-FRET |  | EC50 | 0.01 to 0.1 µM |
| CN1CCN(C2=Nc3ccccc3Oc3ccc(Cl)cc32)CC1 | HTR7 | ligand displacement, radioligand | cell membranes | Ki | 0.258 µM |
| CC(=O)N=S(=O)(O)c1ccc(N/C=C2\C(=O)Nc3ccc4ncsc4c32)cc1 | CDK2 | binding, ITC |  | Kd | 0.194 µM |
| Cc1ccc(NS(=O)(=O)c2cc3c(cc2/C=C/c2ccccc2)NC(=O)CO3)cc1C | PKM | enzyme activity, activator |  | AC50 | > 20 µM |
| O=C(Nc1cc(C2CCCCC2)[nH]n1)c1ccc(Br)cc1 | CDK2 | binding |  | Kd | > 100 µM |
| Cc1ccc(NS(=O)(=O)c2cc3c(cc2N[C@@H](C)CO)CCC(=O)N3)cc1Cl | PKM | enzyme activity, activator |  | AC50 | 6.1 µM |
| CN(C)CCC=C1c2ccccc2CCc2ccccc21 | HTR7 | ligand displacement, radioligand | cell membranes | Ki | 0.096 µM |
| CCc1nccnc1OC | OR5K1 A2T/T15M/Y193C | cAMP, agonist |  | EC50 | 578 µM |
| Cc1cc(C)c(S(=O)(=O)N(C)CC(=O)N(Cc2ccc3ccccc3c2)c2ccc(C(=O)O)c(O)c2)c(C)c1 | STAT3 | ligand displacement, FP |  | Ki | 27.7 µM |
| Nc1nc2c(ncn2[C@@H]2O[C@H](COP(=O)(O)OP(=O)(O)O)[C@@H](OP(=O)(O)OP(=O)(O)O)[C@H]2O)c(=O)[nH]1 | icd (Escherichia coli, UniProt P08200) | binding, ITC |  | Kd | 132 µM |
| NC(=O)c1ccc(C(=O)NOCc2ccc(Nc3ccccc3)cc2)cc1 | SIRT6 | enzyme activity, inhibitor, fluorescence |  | IC50 | 2.61 µM |
| Cc1ccc(NS(=O)(=O)c2cc3c(cc2NC(C)CO)NC(=O)CC3)cc1C (stereo not shown) | PKM | enzyme activity, activator |  | AC50 | 0.23 µM |
| Cc1nccnc1C | OR5K1 | cAMP, agonist |  | EC50 | > 1500 µM |
| Cc1cc(NS(=O)(=O)c2cc3c(cc2F)NC(=O)CC3)ccc1Cl | PKM | enzyme activity, activator |  | AC50 | 0.6 µM |
| NCCc1ccc(C(=O)NOCc2ccc(C(F)(F)F)cc2)cc1 | SIRT6 | enzyme activity, inhibitor, fluorescence |  | IC50 | 2.65 µM |
| CCCCN1CCC(COC(=O)c2ccc(N)c(OCF)c2)CC1 | HTR6 | cell-free assay, radioligand |  | Ki | > 10 µM |
| CC(C)[C@@H](CC[C@@H](C)[C@H]1CC[C@H]2[C@@H]3[C@H](O)C[C@H]4C[C@@H](NCCCNCCCCNCCCN)CC[C@]4(C)[C@H]3CC[C@]12C)OS(=O)(=O)O | Receptor-type tyrosine-protein phosphatase R (PTPRR, Homo sapiens, UniProt Q15256) | enzyme activity, inhibitor |  | Ki | 25 µM |
| Cc1cnc(C)cn1 | OR5K1 | cAMP, agonist |  | EC50 | > 1500 µM |
| c1cnc2cc3c(cc2n1)[C@@H]1CNC[C@H]3C1 | Neuronal acetylcholine receptor subunit alpha-4/beta-2 (Mus musculus, UniProt O70174+Q9ERK7) | ligand displacement, radioligand | cell membranes | Ki | 0.00299 µM |
| CN1C[C@H](CNC(=O)OCc2ccccc2)C[C@@H]2c3cccc4c3c(cn4C)C[C@H]21 | HTR7 | ligand displacement, radioligand | cell membranes | Ki | 0.016 µM |

| Structure (SMILES) | target | test | setting | endpoint | value |
| --- | --- | --- | --- | --- | --- |
| Cc1cccc(CONC(=O)c2ccc(C(N)=O)cc2)c1 | SIRT6 | enzyme activity, inhibitor, fluorescence |  | IC50 | 3.94 µM |
| Cc1nc2cc(OCCCCN3CCN(c4cccc(Cl)c4Cl)CC3)ccc2s1 | HTR6 | cell-free assay, radioligand |  | Ki | 0.72 µM |
| Cc1cnc(-c2ccc(-c3ccc(NC(=O)Nc4c(F)cc(F)cc4F)cc3F)c3c2C(=O)NC3)[nH]1 | FLT4 | binding, competition with immobilised ligand |  | Kd | 0.016 µM |
| CC(N)c1ccc(C(=O)NOCc2ccc(C(F)(F)F)cc2)cc1 (stereo not shown) | SIRT6 | enzyme activity, inhibitor, fluorescence |  | IC50 | 2.64 µM |
| O=C1CCc2cc(S(=O)(=O)Nc3ccc4c(c3)OCCO4)ccc2N1 | PKM | enzyme activity, activator |  | AC50 | 11.1 µM |
| NC(=O)c1ccc(C(=O)NOCc2ccc3nccnc3c2)cc1 | SIRT6 | enzyme activity, inhibitor, fluorescence |  | IC50 | 65 µM |
| Cc1cc2nc3c(=O)[nH]c(=O)nc-3n(C[C@H](O)[C@H](O)[C@H](O)COP(=O)(O)OP(=O)(O)OC[C@H]3O[C@@H](n4cnc5c(N)ncnc54)[C@H](O)[C@@H]3O)c2cc1C | Nucleolysin TIAR (Homo sapiens, UniProt Q01085) | binding | lysate | Kd | 0.011 µM |
| O=C(NOCc1ccc(C(F)(F)F)cc1)c1ccc(CO)cc1 | SIRT6 | enzyme activity, inhibitor, fluorescence |  | IC50 | 6.68 µM |
| Cc1ccc(C(=O)Nc2ccc(Oc3cc4cnn(C)c4cc3-c3cn[nH]c3)c(F)c2)c(=O)n1-c1ccc(F)cc1 | FLT4 | enzyme activity in cells, inhibitor |  | IC50 | > 0.316 µM |
| CCc1nc2cc(OCCCCN3CCC(c4cccc(Cl)c4Cl)CC3)ccc2s1 | HTR6 | cell-free assay, radioligand |  | Ki | 0.96 µM |
| O=C1CCc2cc(S(=O)(=O)Nc3ccc4ncccc4c3)ccc2N1 | PKM | enzyme activity, activator |  | AC50 | > 20 µM |
| CC(=O)Nc1ccc(C(=O)NOCc2ccccc2)cc1 | SIRT6 | enzyme activity, inhibitor, fluorescence |  | IC50 | 218 µM |
| Cc1cnc(C)c(C)n1 | OR5K1 A2T/T15M/Y193C | cAMP, agonist |  | EC50 | 419 µM |
| Cc1cc(C)c(S(=O)(=O)N(C)CC(=O)N(Cc2cc(C(C)(C)C)cc(C(C)(C)C)c2)c2ccc(C(=O)O)c(O)c2)c(C)c1 | STAT3 | ligand displacement, FP |  | Ki | 19.7 µM |
| COc1cnccn1 | OR5K1 | cAMP, agonist |  | EC50 | > 1500 µM |
| Cc1ccc(NS(=O)(=O)c2cc3c(cc2Cl)CCC(=O)N3)cc1Cl | PKM | enzyme activity, activator |  | AC50 | 0.09 µM |
| CN1CCC(=C2c3ccccc3C=Cc3ccccc32)CC1 | HTR7 | ligand displacement, radioligand | cell membranes | Ki | 0.024 µM |
| NC(=O)c1ccc(C(=O)NOCc2ccc(Sc3ccccc3)c(C(F)(F)F)c2)cc1 | SIRT6 | enzyme activity, inhibitor, fluorescence |  | IC50 | 1.63 µM |
| Cc1ccc(NS(=O)(=O)c2cc3c(cc2Cl)NC(=O)CO3)cc1C | PKM | enzyme activity, activator |  | AC50 | 0.26 µM |
| CC(=O)N[C@H](C(=O)N[C@@H](CC(N)=O)C(=O)N[C@@H](CCCCN)C(=O)N[C@@H](C)C(=O)N[C@@H](CC(C)C)C(=O)N1CCC[C@H]1C(=O)N[C@@H](C)C(=O)N[C@@H](CC(C)C)C(=O)N1CCC[C@H]1C(=O)N[C@H](C(=O)N[C@@H](C)C(N)=O)C(C)C)C(C)C | Tyrosine-protein kinase Fyn, SH3 (FYN, Homo sapiens, UniProt P06241) | binding, ITC | pH 7 | Kd | 70 µM |
